Results taken from ChEMBL document CHEMBL1139935, “Discovery of novel indazole-linked triazoles as antifungal agents” (2007).
Converted amounts (≈) assume the structure as drawn.

Columns and labels:
Candida albicans [1] = assay: Antifungal activity against Candida albicans ATCC 36082 by broth microdilution assay; assay type: functional
Cryptococcus neoformans = assay: Antifungal activity against Cryptococcus neoformans ATCC 24065 by broth microdilution assay
Pichia kudriavzevii = assay: Antifungal activity against Candida krusei ATCC 6528 by broth microdilution assay; assay type: functional
Aspergillus flavus = assay: Antifungal activity against Aspergillus flavus ATCC MYA-1004 by broth microdilution assay; assay type: functional
Candida tropicalis = assay: Antifungal activity against Candida tropicalis ATCC 750 by broth microdilution assay; assay type: functional
Candida parapsilosis = assay: Antifungal activity against Candida parapsilosis ATCC 21019 by broth microdilution assay; assay type: functional; settings: Lodderomyces parapsilosis
Clavispora lusitaniae = assay: Antifungal activity against Candida lusitaniae ATCC 42720 by broth microdilution assay; assay type: functional
Aspergillus fumigatus = assay: Antifungal activity against Aspergillus fumigatus ATCC 16424 by broth microdilution assay; assay type: functional
Aspergillus niger = assay: Antifungal activity against Aspergillus niger ATCC 9042 by broth microdilution assay; assay type: functional
Aspergillus terreus = assay: Antifungal activity against Aspergillus terreus ATCC 28301 by broth microdilution assay; assay type: functional
HepG2 [2] = assay: Cytotoxicity against human HepG2 cells at 50 uM by neutral red uptake assay; assay type: functional
Nakaseomyces glabratus = assay: Antifungal activity against Candida glabrata ATCC 34138 by broth microdilution assay; assay type: functional
Candida albicans [3] = assay: Antifungal activity against systemic Candida albicans ATCC 36082 infection model in ICR mouse assessed as survival at 20 mg/kg, po; assay type: functional
In short: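 C. albicans ATCC 36082 given systemically, about 5 × 10⁵ cells per animal. Oral dosing at 20 mg/kg once daily started 2 h post-infection and continued for 7 consecutive days. Read-out was mean survival days, compared against an untreated infected control group.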

HepG2 [4] = assay: Cytotoxicity against human HepG2 cells by neutral red uptake assay; assay type: functional
In short: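 Human hepatoma HepG2 cells; neutral red uptake read-out following a previously described protocol; the value is the CC50 (concentration giving half-maximal cytotoxicity); ketoconazole served as reference agent.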

Compound | MIC80 (Candida albicans [1]) | MIC80 (Cryptococcus neoformans) | MIC80 (Pichia kudriavzevii) | MIC80 (Aspergillus flavus) | MIC80 (Candida tropicalis) | MIC80 (Candida parapsilosis) | MIC80 (Clavispora lusitaniae) | MIC80 (Aspergillus fumigatus) | MIC80 (Aspergillus niger) | MIC80 (Aspergillus terreus) | inhibition at 50 µM (HepG2 [2]) | MIC80 (Nakaseomyces glabratus) | Survival (Candida albicans [3]) | CC50 (HepG2 [4])
Cc1nn([C@H](C)[C@](O)(Cn2cncn2)c2ccc(F)cc2F)c2cccc(F)c12 | ≤ 0.015 µg/mL | 0.125 µg/mL (≈ 0.311 µM) | 1 µg/mL (≈ 2.49 µM) | > 16 µg/mL | 1 µg/mL (≈ 2.49 µM) | 0.25 µg/mL (≈ 0.623 µM) | 0.125 µg/mL (≈ 0.311 µM) | 16 µg/mL (≈ 39.9 µM) | > 16 µg/mL | > 16 µg/mL | 8.1% | 8 µg/mL (≈ 19.9 µM) |  | 
Cc1nn([C@H](C)[C@](O)(Cn2cncn2)c2ccc(F)cc2F)c2ccc(Cl)cc12 | ≤ 0.015 µg/mL | 0.25 µg/mL (≈ 0.598 µM) | 2 µg/mL (≈ 4.79 µM) | > 16 µg/mL | 1 µg/mL (≈ 2.39 µM) | 0.125 µg/mL (≈ 0.299 µM) | ≤ 0.015 µg/mL | > 16 µg/mL | > 16 µg/mL | > 16 µg/mL |  | 4 µg/mL (≈ 9.57 µM) |  | 
C[C@@H](n1cc2cc(Br)ccc2n1)[C@](O)(Cn1cncn1)c1ccc(F)cc1F | ≤ 0.015 µg/mL | ≤ 0.015 µg/mL | 0.125 µg/mL (≈ 0.279 µM) | 0.5 µg/mL (≈ 1.12 µM) | ≤ 0.015 µg/mL | ≤ 0.015 µg/mL | ≤ 0.015 µg/mL | 0.25 µg/mL (≈ 0.558 µM) | 1 µg/mL (≈ 2.23 µM) | 0.5 µg/mL (≈ 1.12 µM) |  | 2 µg/mL (≈ 4.46 µM) | 13.5 days | 141 µM
Cc1nn([C@H](C)[C@](O)(Cn2cncn2)c2ccc(F)cc2F)c2ccc(C(F)(F)F)cc12 | ≤ 0.015 µg/mL | 1 µg/mL (≈ 2.22 µM) | 4 µg/mL (≈ 8.86 µM) | > 16 µg/mL | > 8 µg/mL | 1 µg/mL (≈ 2.22 µM) | 0.25 µg/mL (≈ 0.554 µM) | > 16 µg/mL | > 16 µg/mL | > 16 µg/mL | 2.9% | 8 µg/mL (≈ 17.7 µM) |  | 
Cc1nn([C@H](C)[C@](O)(Cn2cncn2)c2ccc(F)cc2F)c2ccc([N+](=O)[O-])cc12 | 0.015 µg/mL (≈ 0.035 µM) | 0.25 µg/mL (≈ 0.584 µM) | 4 µg/mL (≈ 9.34 µM) | 16 µg/mL (≈ 37.3 µM) | 4 µg/mL (≈ 9.34 µM) | 0.125 µg/mL (≈ 0.292 µM) | 0.063 µg/mL (≈ 0.147 µM) | 4 µg/mL (≈ 9.34 µM) | 16 µg/mL (≈ 37.3 µM) | 8 µg/mL (≈ 18.7 µM) |  | 8 µg/mL (≈ 18.7 µM) |  | 
Cc1nn([C@H](C)[C@](O)(Cn2cncn2)c2ccc(F)cc2F)c2ccc(F)cc12 | 0.031 µg/mL (≈ 0.0772 µM) | 0.5 µg/mL (≈ 1.25 µM) | 4 µg/mL (≈ 9.97 µM) | 8 µg/mL (≈ 19.9 µM) | 4 µg/mL (≈ 9.97 µM) | 0.5 µg/mL (≈ 1.25 µM) | 0.125 µg/mL (≈ 0.311 µM) | 4 µg/mL (≈ 9.97 µM) | 16 µg/mL (≈ 39.9 µM) | 4 µg/mL (≈ 9.97 µM) |  | 8 µg/mL (≈ 19.9 µM) |  | 
C[C@@H](n1ncc2ccccc21)[C@](O)(Cn1cncn1)c1ccc(F)cc1F | ≤ 0.015 µg/mL | 0.063 µg/mL (≈ 0.171 µM) | 0.5 µg/mL (≈ 1.35 µM) | 1 µg/mL (≈ 2.71 µM) | 0.125 µg/mL (≈ 0.338 µM) | 0.063 µg/mL (≈ 0.171 µM) | 0.063 µg/mL (≈ 0.171 µM) | 2 µg/mL (≈ 5.41 µM) | 4 µg/mL (≈ 10.8 µM) | 2 µg/mL (≈ 5.41 µM) |  | 2 µg/mL (≈ 5.41 µM) | 7.2 days | 599 µM
C[C@@H](n1ncc2ccc([N+](=O)[O-])cc21)[C@](O)(Cn1cncn1)c1ccc(F)cc1F | ≤ 0.015 µg/mL | 0.25 µg/mL (≈ 0.603 µM) | 0.5 µg/mL (≈ 1.21 µM) | 2 µg/mL (≈ 4.83 µM) | ≤ 0.015 µg/mL | ≤ 0.015 µg/mL | ≤ 0.015 µg/mL | 2 µg/mL (≈ 4.83 µM) | 4 µg/mL (≈ 9.65 µM) | 2 µg/mL (≈ 4.83 µM) |  | 8 µg/mL (≈ 19.3 µM) |  | 
C[C@@H](n1ncc2cccc([N+](=O)[O-])c21)[C@](O)(Cn1cncn1)c1ccc(F)cc1F | ≤ 0.015 µg/mL | 0.125 µg/mL (≈ 0.302 µM) | 0.5 µg/mL (≈ 1.21 µM) | 1 µg/mL (≈ 2.41 µM) | ≤ 0.015 µg/mL | ≤ 0.015 µg/mL | ≤ 0.015 µg/mL | 2 µg/mL (≈ 4.83 µM) | 4 µg/mL (≈ 9.65 µM) | 2 µg/mL (≈ 4.83 µM) |  | 4 µg/mL (≈ 9.65 µM) |  | 
CCc1nn([C@H](C)[C@](O)(Cn2cncn2)c2ccc(F)cc2F)c2ccc(F)cc12 | ≤ 0.015 µg/mL | 0.125 µg/mL (≈ 0.301 µM) | 2 µg/mL (≈ 4.81 µM) | > 16 µg/mL | 2 µg/mL (≈ 4.81 µM) | 0.125 µg/mL (≈ 0.301 µM) | 0.063 µg/mL (≈ 0.152 µM) | 16 µg/mL (≈ 38.5 µM) | > 16 µg/mL | > 16 µg/mL |  | 4 µg/mL (≈ 9.63 µM) |  | 
Cc1nn([C@H](C)[C@](O)(Cn2cncn2)c2ccc(F)cc2F)c2cc(F)ccc12 | 0.031 µg/mL (≈ 0.0772 µM) | 0.5 µg/mL (≈ 1.25 µM) | 8 µg/mL (≈ 19.9 µM) | > 16 µg/mL | > 8 µg/mL | 0.5 µg/mL (≈ 1.25 µM) | 0.25 µg/mL (≈ 0.623 µM) | 16 µg/mL (≈ 39.9 µM) | > 16 µg/mL | > 16 µg/mL |  | > 8 µg/mL |  | 
C[C@@H](n1ncc2cc([N+](=O)[O-])ccc21)[C@](O)(Cn1cncn1)c1ccc(F)cc1F | ≤ 0.015 µg/mL | 0.063 µg/mL (≈ 0.152 µM) | 0.25 µg/mL (≈ 0.603 µM) | 1 µg/mL (≈ 2.41 µM) | 0.031 µg/mL (≈ 0.0748 µM) | 0.031 µg/mL (≈ 0.0748 µM) | ≤ 0.015 µg/mL | 1 µg/mL (≈ 2.41 µM) | 2 µg/mL (≈ 4.83 µM) | 2 µg/mL (≈ 4.83 µM) |  | 4 µg/mL (≈ 9.65 µM) | 12.4 days | 
C[C@@H](n1ncc2c([N+](=O)[O-])cccc21)[C@](O)(Cn1cncn1)c1ccc(F)cc1F | ≤ 0.015 µg/mL | 0.031 µg/mL (≈ 0.0748 µM) | 1 µg/mL (≈ 2.41 µM) | 2 µg/mL (≈ 4.83 µM) | ≤ 0.015 µg/mL | 0.031 µg/mL (≈ 0.0748 µM) | ≤ 0.015 µg/mL | 1 µg/mL (≈ 2.41 µM) | 2 µg/mL (≈ 4.83 µM) | 1 µg/mL (≈ 2.41 µM) |  | 2 µg/mL (≈ 4.83 µM) |  | 
C[C@@H](n1cnc2cc(Cl)ccc2c1=O)[C@](O)(Cn1cncn1)c1ccc(F)cc1F [ALBACONAZOLE] | ≤ 0.015 µg/mL | ≤ 0.015 µg/mL | 0.25 µg/mL (≈ 0.579 µM) | 0.5 µg/mL (≈ 1.16 µM) | 0.031 µg/mL (≈ 0.0718 µM) | ≤ 0.015 µg/mL | ≤ 0.015 µg/mL | 0.5 µg/mL (≈ 1.16 µM) | 2 µg/mL (≈ 4.63 µM) | 1 µg/mL (≈ 2.32 µM) |  | 8 µg/mL (≈ 18.5 µM) |  | 
OC(Cn1cncn1)(Cn1cncn1)c1ccc(F)cc1F [FLUCONAZOLE] | 2 µg/mL (≈ 6.53 µM) | 8 µg/mL (≈ 26.1 µM) | > 8 µg/mL | > 128 µg/mL | > 8 µg/mL | > 8 µg/mL | 8 µg/mL (≈ 26.1 µM) | > 128 µg/mL | > 128 µg/mL | > 128 µg/mL |  | > 8 µg/mL |  | 
CC(=O)N1CCN(c2ccc(OCC3COC(Cn4ccnc4)(c4ccc(Cl)cc4Cl)O3)cc2)CC1 (stereo unspecified) [KETOCONAZOLE] |  |  |  |  |  |  |  |  |  |  |  | 4 µg/mL (≈ 7.53 µM) |  | 51 µM
C[C@@H](c1nc(-c2ccc(C#N)cc2)cs1)[C@](O)(Cn1cncn1)c1ccc(F)cc1F [RAVUCONAZOLE] | ≤ 0.015 µg/mL | ≤ 0.015 µg/mL | 0.125 µg/mL (≈ 0.286 µM) | 0.5 µg/mL (≈ 1.14 µM) | ≤ 0.015 µg/mL | ≤ 0.015 µg/mL | ≤ 0.015 µg/mL | 0.125 µg/mL (≈ 0.286 µM) | 1 µg/mL (≈ 2.29 µM) | 0.5 µg/mL (≈ 1.14 µM) |  | 2 µg/mL (≈ 4.57 µM) |  | 
C[C@@H](c1ncncc1F)[C@](O)(Cn1cncn1)c1ccc(F)cc1F [VORICONAZOLE] | ≤ 0.015 µg/mL | 0.125 µg/mL (≈ 0.358 µM) | 1 µg/mL (≈ 2.86 µM) | 0.5 µg/mL (≈ 1.43 µM) | 0.25 µg/mL (≈ 0.716 µM) | 0.25 µg/mL (≈ 0.716 µM) | 0.063 µg/mL (≈ 0.18 µM) | 0.25 µg/mL (≈ 0.716 µM) | 1 µg/mL (≈ 2.86 µM) | 1 µg/mL (≈ 2.86 µM) |  | 4 µg/mL (≈ 11.5 µM) |  | 
